Test results reported in ChEMBL document CHEMBL1141541, “The discovery of (R)-2-(sec-butylamino)-N-(2-methyl-5-(methylcarbamoyl)phenyl) thiazole-5-carboxamide (BMS-640994)-A potent and efficacious p38alpha MAP kinase inhibitor” (Bioorg Med Chem Lett, 2008).
Converted amounts (≈) assume the structure as drawn. Values belong to the compound of their own block, whether it stands above or below them. The source made the active and inactive calls. The rule behind the calls is not given here.

Columns and labels:
PBMC [1] = assay: Inhibition of LPS-induced TNFalpha biosynthesis in human PBMC; format: functional, cell-based
How it was run: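 PBMCs isolated from human whole blood by Ficoll–Hypaque density gradient centrifugation, resuspended at 5 · 10⁶/mL in RPMI with 10% fetal bovine serum. Cells preincubated with compound (0.2% DMSO) 5 min at RT, then LPS added (200 ng/mL stock), 6 h at 37 °C. Medium TNFα measured by ELISA; IC₅₀ from linear regression. Duplicate typical.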

[2] = molecular target: Mitogen-activated protein kinase 14 (Homo sapiens, UniProt Q16539)
Sequence of Mitogen-activated protein kinase 14 (Q16539 whole entry): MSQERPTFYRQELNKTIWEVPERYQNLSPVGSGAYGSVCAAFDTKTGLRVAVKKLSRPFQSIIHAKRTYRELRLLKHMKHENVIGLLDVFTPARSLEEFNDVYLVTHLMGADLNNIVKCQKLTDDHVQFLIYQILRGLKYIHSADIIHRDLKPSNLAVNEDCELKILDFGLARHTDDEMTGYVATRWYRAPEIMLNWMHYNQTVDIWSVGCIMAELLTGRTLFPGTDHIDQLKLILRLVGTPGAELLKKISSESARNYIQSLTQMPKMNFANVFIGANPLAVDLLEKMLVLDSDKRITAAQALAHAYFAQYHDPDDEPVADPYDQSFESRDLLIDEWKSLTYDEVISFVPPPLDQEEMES

[3] = molecular target: Tyrosine-protein kinase Lck (Homo sapiens, UniProt P06239); assay: Inhibition of Lck
Sequence of Tyrosine-protein kinase Lck (P06239 whole entry): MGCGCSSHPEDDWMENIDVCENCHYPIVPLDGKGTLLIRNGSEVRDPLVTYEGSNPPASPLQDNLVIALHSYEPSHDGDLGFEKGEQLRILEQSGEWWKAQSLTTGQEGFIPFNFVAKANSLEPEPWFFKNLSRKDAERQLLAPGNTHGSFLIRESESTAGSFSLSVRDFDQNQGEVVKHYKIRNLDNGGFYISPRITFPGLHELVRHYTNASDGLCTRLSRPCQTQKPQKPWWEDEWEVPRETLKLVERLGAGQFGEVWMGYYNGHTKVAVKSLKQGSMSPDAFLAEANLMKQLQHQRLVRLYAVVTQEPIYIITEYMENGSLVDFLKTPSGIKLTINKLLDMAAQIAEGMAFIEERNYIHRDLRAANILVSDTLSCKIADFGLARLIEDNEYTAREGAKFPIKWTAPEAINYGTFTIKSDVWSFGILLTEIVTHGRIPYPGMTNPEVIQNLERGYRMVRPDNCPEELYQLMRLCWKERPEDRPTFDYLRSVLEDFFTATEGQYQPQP

Mus musculus [4] = assay: Inhibition of LPS-induced TNFalpha production in mouse at 5 mg/kg, po administered 24 hrs before LPS challenge relative to control; format: functional, organism-based; design: dose 5 mg/kg
How it was run: (§1)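 Mice given 5 mg/kg orally, then LPS challenge after a 4 h or 24 h pre-dosing interval. Circulating TNFα reduction reported as percent versus vehicle, mean ± SD, n = 8 animals; Student's t-test.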

Mus musculus [5] = assay: Inhibition of LPS-induced TNFalpha production in mouse at 5 mg/kg, po administered 4 hrs before LPS challenge relative to control; format: functional; how it was run: as §1
Serum = assay: Drug level in LPS challenged mouse serum at 5 mg/kg, po; format: ADME, organism-based; design: dose 5 mg/kg, route oral; conditions: in vivo, read-out: Drug uptake
How it was run: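 Serum drug concentration in mice measured in the LPS challenge study after 5 mg/kg oral dosing, 4 h or 24 h pre-dosing interval.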

[6] = AUC (0 to 24hrs) in rat at 10 mg/kg, po; format: ADME, organism-based; design: time < 24 hr, dose 10 mg/kg, route oral; conditions: plasma
Cytochrome P450 1A2 = molecular target: T1, Cytochrome P450 1A2 (Homo sapiens, UniProt P05177); assay: Inhibition of CYP1A2; format: ADME
T1 sequence (P05177 whole entry): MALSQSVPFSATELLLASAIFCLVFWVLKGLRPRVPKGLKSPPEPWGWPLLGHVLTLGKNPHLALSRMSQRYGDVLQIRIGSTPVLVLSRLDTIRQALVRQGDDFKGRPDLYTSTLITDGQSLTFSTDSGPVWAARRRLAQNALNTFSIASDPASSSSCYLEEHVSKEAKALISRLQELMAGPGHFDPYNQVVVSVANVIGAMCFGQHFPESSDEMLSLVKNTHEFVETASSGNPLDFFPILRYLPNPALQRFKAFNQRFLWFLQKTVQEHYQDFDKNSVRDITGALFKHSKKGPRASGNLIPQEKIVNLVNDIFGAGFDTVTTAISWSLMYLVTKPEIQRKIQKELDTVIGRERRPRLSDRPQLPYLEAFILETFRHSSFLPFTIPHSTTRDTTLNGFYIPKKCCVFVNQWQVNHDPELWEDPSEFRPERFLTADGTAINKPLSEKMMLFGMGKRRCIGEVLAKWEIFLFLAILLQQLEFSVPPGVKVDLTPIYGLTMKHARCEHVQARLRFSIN

Cytochrome P450 2C19 = Cytochrome P450 2C19 (Homo sapiens, UniProt P33261); assay: Inhibition of CYP2C19; format: ADME
Sequence of Cytochrome P450 2C19 (P33261 whole entry): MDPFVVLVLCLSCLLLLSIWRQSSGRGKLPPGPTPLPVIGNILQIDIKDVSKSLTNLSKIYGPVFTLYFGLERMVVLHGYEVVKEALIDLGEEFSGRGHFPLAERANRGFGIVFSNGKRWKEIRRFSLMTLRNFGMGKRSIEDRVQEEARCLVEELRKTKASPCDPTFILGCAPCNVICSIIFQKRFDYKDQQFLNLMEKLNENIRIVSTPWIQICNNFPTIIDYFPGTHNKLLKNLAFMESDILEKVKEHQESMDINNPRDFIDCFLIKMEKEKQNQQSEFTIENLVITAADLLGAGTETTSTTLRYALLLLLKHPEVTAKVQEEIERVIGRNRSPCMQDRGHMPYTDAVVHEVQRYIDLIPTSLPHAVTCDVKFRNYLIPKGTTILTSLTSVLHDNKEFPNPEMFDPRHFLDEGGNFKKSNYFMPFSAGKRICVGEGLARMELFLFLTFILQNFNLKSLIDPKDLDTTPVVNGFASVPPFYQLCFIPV

Mus musculus [7] = assay: Inhibition of LPS-induced TNFalpha production in mouse at 5 mg/kg, po administered 24 hrs before LPS challenge relative to control
Rattus norvegicus [8] = organism: Rattus norvegicus; assay: Inhibition of LPS-induced TNFalpha production in Lewis rat by ELISA; format: functional
How it was run: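 Rats dosed orally; two hours later LPS (10 µg, E. coli […]) in 1 mL PBS given IP. Dose–response used to derive oral ED₅₀.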

[9] = Clearance in rat at 1 mg/kg, iv; format: ADME, organism-based; design: dose 1 mg/kg, route intravenous; conditions: in vivo
How it was run: (§2)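 Rat pharmacokinetics: iv dose 1 mg/kg and po dose 10 mg/kg, vehicle PEG300, n = 3 animals.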

PBMC [10] = assay: Inhibition of LPS-induced IL1-beta production in human PBMC; format: functional, cell-based
[11] = Half life in rat at 1 mg/kg, iv; format: ADME, organism-based; design: dose 1 mg/kg, route intravenous; conditions: in vivo; how it was run: as §2
[12] = Cmax in rat at 10 mg/kg, po; format: ADME, organism-based; design: dose 10 mg/kg, route oral; conditions: in vivo; how it was run: as §2
Cytochrome P450 2D6 = Cytochrome P450 2D6 (Homo sapiens, UniProt P10635); assay: Inhibition of CYP2D6; format: ADME
Sequence of Cytochrome P450 2D6 (P10635 whole entry): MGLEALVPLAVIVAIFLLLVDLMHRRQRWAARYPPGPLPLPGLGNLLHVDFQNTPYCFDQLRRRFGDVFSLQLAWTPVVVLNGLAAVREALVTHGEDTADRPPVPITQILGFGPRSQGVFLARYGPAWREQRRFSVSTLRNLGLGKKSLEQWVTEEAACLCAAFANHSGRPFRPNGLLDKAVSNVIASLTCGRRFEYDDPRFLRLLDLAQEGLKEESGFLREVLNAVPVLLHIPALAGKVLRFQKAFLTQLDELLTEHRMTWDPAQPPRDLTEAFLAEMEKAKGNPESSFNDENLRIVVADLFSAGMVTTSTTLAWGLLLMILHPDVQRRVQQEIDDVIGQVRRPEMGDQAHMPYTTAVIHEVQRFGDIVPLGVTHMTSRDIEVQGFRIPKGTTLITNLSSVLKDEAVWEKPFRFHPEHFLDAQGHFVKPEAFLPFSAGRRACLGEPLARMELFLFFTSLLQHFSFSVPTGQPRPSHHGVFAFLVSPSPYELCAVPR

Cytochrome P450 3A4 = Cytochrome P450 3A4 (Homo sapiens, UniProt P08684); assay: Inhibition of CYP3A4; format: ADME
Sequence of Cytochrome P450 3A4 (P08684 whole entry): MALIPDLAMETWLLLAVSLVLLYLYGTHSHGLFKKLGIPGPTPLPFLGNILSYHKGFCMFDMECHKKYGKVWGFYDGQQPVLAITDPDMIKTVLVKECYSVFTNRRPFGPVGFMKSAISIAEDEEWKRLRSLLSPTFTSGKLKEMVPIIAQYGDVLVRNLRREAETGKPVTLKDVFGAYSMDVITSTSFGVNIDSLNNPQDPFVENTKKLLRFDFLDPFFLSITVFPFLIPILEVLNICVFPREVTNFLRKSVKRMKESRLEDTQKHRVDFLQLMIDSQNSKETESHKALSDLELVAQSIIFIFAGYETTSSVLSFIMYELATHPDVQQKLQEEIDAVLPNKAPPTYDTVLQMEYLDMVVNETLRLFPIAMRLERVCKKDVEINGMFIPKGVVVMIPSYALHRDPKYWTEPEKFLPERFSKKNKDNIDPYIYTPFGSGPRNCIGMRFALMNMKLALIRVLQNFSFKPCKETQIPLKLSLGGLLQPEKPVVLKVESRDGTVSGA

[13] = Aqueous solubility at pH 6.5; format: physicochemical; conditions: buffer
Rattus norvegicus [14] = assay: Inhibition of disease progression in rat adjuvant-induced arthritis model assessed as paw swelling at 3 mg/kg, po qd; format: functional, organism-based; design: dose 3 mg/kg
How it was run: (§3)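 Rat adjuvant-induced arthritis, compound given orally once daily; disease progression read as paw swelling over study days 10–21 versus vehicle; Student's t-test.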

Rattus norvegicus [15] = assay: Inhibition of disease progression in rat adjuvant-induced arthritis model assessed as paw swelling at 0.3 mg/kg, po qd; format: functional; how it was run: as §3
[16] = Protein binding in human; format: ADME, organism-based; conditions: in vivo, read-out: PB (converted)
[17] = Permeability across human Caco-2 cells; format: ADME, cell-based; conditions: read-out: permeability
Rattus norvegicus [18] = assay: Inhibition of disease progression in rat adjuvant-induced arthritis model assessed as paw swelling at 1 mg/kg, po qd; format: functional, organism-based; design: dose 1 mg/kg; how it was run: as §3
[19] = Oral bioavailability in rat at 10 mg/kg; format: ADME, organism-based; conditions: in vivo; how it was run: as §2
[20] = Drug level in rat serum at 1 mg/kg after 18 hrs; format: ADME, organism-based; design: dose 1 mg/kg; conditions: read-out: Drug uptake
How it was run: (§4)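 Terminal serum concentrations in adjuvant-arthritis rats taken 18 h after the final once-daily oral dose.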

Blood [21] = assay: Inhibition of LPS-induced IL1-beta production in human whole blood; format: functional, tissue-based
Liver = assay: Metabolic stability in mouse liver microsomes; format: ADME, Microsome
Liver microsomes [22] = assay: Metabolic stability in human liver microsomes; format: ADME, Microsome
hERG (KCNH2) = hERG (KCNH2) (Homo sapiens, UniProt Q12809); assay: Inhibition of human ERG at 30 uM by patch clamp assay
Sequence of hERG (KCNH2) (Q12809 whole entry): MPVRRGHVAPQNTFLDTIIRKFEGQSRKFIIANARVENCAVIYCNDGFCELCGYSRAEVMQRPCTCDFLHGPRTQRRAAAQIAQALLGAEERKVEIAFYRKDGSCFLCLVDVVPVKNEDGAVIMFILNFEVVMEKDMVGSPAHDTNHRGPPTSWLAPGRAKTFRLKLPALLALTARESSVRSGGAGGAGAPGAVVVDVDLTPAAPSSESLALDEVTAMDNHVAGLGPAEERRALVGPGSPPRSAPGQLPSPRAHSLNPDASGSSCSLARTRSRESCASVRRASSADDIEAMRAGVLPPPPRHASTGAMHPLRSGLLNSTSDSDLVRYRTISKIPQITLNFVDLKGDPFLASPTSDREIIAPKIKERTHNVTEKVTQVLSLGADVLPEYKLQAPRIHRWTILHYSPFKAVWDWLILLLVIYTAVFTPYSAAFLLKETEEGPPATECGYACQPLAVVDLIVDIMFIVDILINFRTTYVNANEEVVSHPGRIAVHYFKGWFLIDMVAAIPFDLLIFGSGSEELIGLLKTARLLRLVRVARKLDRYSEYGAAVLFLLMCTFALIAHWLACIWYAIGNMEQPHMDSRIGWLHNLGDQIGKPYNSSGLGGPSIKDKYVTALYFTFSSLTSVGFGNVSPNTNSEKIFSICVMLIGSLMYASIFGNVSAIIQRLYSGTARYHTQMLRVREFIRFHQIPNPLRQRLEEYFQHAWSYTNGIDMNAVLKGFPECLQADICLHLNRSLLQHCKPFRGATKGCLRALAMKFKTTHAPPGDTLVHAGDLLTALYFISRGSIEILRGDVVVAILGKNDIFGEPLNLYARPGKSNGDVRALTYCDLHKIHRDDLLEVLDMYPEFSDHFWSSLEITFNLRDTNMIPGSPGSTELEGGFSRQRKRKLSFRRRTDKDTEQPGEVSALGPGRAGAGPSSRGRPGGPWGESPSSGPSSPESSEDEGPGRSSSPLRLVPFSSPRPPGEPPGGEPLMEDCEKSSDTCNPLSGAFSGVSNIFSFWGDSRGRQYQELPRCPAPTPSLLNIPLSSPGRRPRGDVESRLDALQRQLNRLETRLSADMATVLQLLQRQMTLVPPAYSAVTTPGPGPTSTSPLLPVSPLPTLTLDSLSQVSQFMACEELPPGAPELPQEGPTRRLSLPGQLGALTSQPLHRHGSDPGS

Liver microsomes [23] = assay: Metabolic stability in rat liver microsomes; format: ADME, Microsome
[24] = Volume of distribution at steady state in rat at 1 mg/kg, iv; format: ADME, organism-based; design: dose 1 mg/kg, route intravenous; conditions: in vivo, read-out: Vdss; how it was run: as §2
[25] = Drug level in rat at 10 mg/kg, po after 24 hrs; format: ADME, organism-based; design: dose 10 mg/kg, route oral; conditions: in vivo, read-out: Drug uptake; how it was run: as §2
Blood [26] = assay: Inhibition of LPS-induced TNFalpha production in human whole blood; format: functional, tissue-based
Cytochrome P450 2C9 = Cytochrome P450 2C9 (Homo sapiens, UniProt P11712); assay: Inhibition of CYP2C9; format: ADME
Sequence of Cytochrome P450 2C9 (P11712 whole entry): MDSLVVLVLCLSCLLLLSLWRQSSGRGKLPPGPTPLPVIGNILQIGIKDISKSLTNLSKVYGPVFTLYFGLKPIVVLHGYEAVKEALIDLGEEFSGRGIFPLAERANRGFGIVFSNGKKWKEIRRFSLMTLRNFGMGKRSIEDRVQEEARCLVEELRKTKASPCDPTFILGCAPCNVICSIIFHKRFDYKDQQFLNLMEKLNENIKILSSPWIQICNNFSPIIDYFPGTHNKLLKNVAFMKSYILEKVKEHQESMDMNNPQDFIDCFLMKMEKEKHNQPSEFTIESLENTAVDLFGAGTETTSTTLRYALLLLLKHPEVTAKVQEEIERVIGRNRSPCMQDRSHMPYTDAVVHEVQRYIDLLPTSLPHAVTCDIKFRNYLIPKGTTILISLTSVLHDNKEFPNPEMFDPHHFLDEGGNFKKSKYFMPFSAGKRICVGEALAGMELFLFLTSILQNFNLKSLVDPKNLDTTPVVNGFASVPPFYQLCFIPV

[27] = Drug level in rat serum at 3 mg/kg after 18 hrs; format: ADME, organism-based; design: dose 3 mg/kg; conditions: read-out: Drug uptake; how it was run: as §4

SMILES: Cc1cccc(Cl)c1NC(=O)c1cnc(NC2CC2)s1
IC50 (PBMC [1]): 1500 nM
IC50 [2]: 39 nM
IC50 [3]: 140 nM

SMILES: CCNC(=O)c1ccc(C)c(N2Cc3nc(NC(C)C)sc3C2=O)c1
IC50 (PBMC [1]): > 250 nM
IC50 [2]: 34 nM

SMILES: CCNc1ncc(C(=O)Nc2c(C)cccc2Cl)s1
IC50 [2]: 140 nM

SMILES: Cc1ccc(C(=O)Nc2ccon2)cc1NC(=O)c1cnc(NC(C)C)s1
IC50 (PBMC [1]): 1 nM

SMILES: CNC(=O)c1ccc(C)c(N2Cc3nc(NC(C)C)sc3C2=O)c1
IC50 [2]: 110 nM

SMILES: CCNC(=O)c1ccc(C)c(NC(=O)c2sc(NCC)nc2C)c1
IC50 [2]: 330 nM

SMILES: Cc1cccc(Cl)c1NC(=O)c1cnc(Nc2ccccc2)s1
IC50 [2]: 62 nM

SMILES: CCCNc1nc2c(s1)C(=O)N(c1cc(C(=O)NCC)ccc1C)C2
IC50 [2]: 160 nM

SMILES: Cc1cccc(Cl)c1NC(=O)c1cnc(NC2CCC2)s1
IC50 [2]: 36 nM
IC50 [3]: 3310 nM

SMILES: CCCNc1ncc(C(=O)Nc2c(C)cccc2Cl)s1
IC50 (PBMC [1]): > 2000 nM
IC50 [2]: 28 nM

SMILES: CCCNc1nc(C)c(C(=O)Nc2cc(C(=O)NCC)ccc2C)s1
IC50 [2]: 130 nM

SMILES: CNC(=O)c1ccc(C)c(N2Cc3nc(NC4CCCC4)sc3C2=O)c1
IC50 [2]: 110 nM

SMILES: CCCNc1nc2c(s1)C(=O)N(c1cc(C(=O)NC)ccc1C)C2
IC50 [2]: 270 nM

Continued, in another order:

IC50 [2]: 4.2 nM
SMILES: Cc1ccc(C(=O)Nc2ccn[nH]2)cc1NC(=O)c1cnc(NC(C)C)s1
IC50 (PBMC [1]): 7.9 nM

IC50 [2]: 2 nM
IC50 [3]: 1900 nM
SMILES: CCCNc1ncc(C(=O)Nc2cc(C(=O)NCC)ccc2C)s1
IC50 (PBMC [1]): 2.7 nM
Activity (Mus musculus [4]): inactive

IC50 [2]: 22 nM
SMILES: CNC(=O)c1ccc(C)c(NC(=O)c2cnc(NCCOC)s2)c1
IC50 (PBMC [1]): > 250 nM

IC50 [2]: 3.5 nM
IC50 [3]: > 50000 nM
concentration (Serum): 400 nM
SMILES: CNC(=O)c1ccc(C)c(NC(=O)c2cnc(NC(C)C)s2)c1
IC50 (PBMC [1]): 8.7 nM
inhibition in vivo at 5 mg/kg (Mus musculus [5]): 62%
Activity (Mus musculus [4]): inactive

IC50 [2]: 5.4 nM
IC50 [3]: 5800 nM
SMILES: Cc1ccc(C(=O)Nc2ccnn2C)cc1NC(=O)c1cnc(NC(C)C)s1
IC50 (PBMC [1]): 6.4 nM

IC50 [2]: 4.5 nM
IC50 [3]: 4800 nM
SMILES: CCCNc1ncc(C(=O)Nc2cc(C(=O)NC)ccc2C)s1
IC50 (PBMC [1]): 42 nM

IC50 [3]: > 50000 nM
concentration (Serum): 250 nM
SMILES: CC[C@H](C)Nc1ncc(C(=O)Nc2cc(C(=O)NC)ccc2C)s1
IC50 (PBMC [1]): 4.1 nM
inhibition in vivo at 5 mg/kg (Mus musculus [5]): 69%

IC50 [2]: 3.4 nM
IC50 [3]: > 50000 nM
concentration (Serum): 330 nM
SMILES: CCNC(=O)c1ccc(C)c(NC(=O)c2cnc(NC(C)C)s2)c1
IC50 (PBMC [1]): 11 nM
inhibition in vivo at 5 mg/kg (Mus musculus [5]): 68%

IC50 [2]: 3.2 nM
IC50 [3]: > 50000 nM
SMILES: Cc1ccc(C(N)=O)cc1NC(=O)c1cnc(NC(C)C)s1
IC50 (PBMC [1]): 35 nM

IC50 [2]: 13 nM
SMILES: Cc1cccc(Cl)c1NC(=O)c1cnc(NC(C)C)s1
IC50 (PBMC [1]): 160 nM

IC50 [2]: 4.1 nM
SMILES: CCCNc1ncc(C(=O)Nc2cc(C(N)=O)ccc2C)s1
IC50 (PBMC [1]): 23 nM

AUC(0-t) at 24 h [6]: 25 µM·h
Activity (Cytochrome P450 1A2): > 40 µM
Activity (Cytochrome P450 2C19): > 40 µM
clearance [9]: 14.1 mL/min/kg
half-life [11]: 1.8 h
Cmax [12]: 8700 nM
Activity (Cytochrome P450 2D6): > 40 µM
Activity (Cytochrome P450 3A4): > 40 µM
solubility [13]: 22 µg/mL (≈ 63.5 µM)
IC50 [3]: 22000 nM
fraction unbound [16]: 0.18
Papp [17]: 8.3 ×10⁻⁶ cm/s
bioavailability [19]: 75%
concentration at 18 h [20]: 8.1 nM
IC50 (Blood [21]): 600 nM
Stability (Liver): 0 nmol/min/mg
Stability (Liver microsomes [22]): 0 nmol/min/mg
Stability (Liver microsomes [23]): 0 nmol/min/mg
Vd [24]: 1.8 L/kg
concentration at 24 h [25]: 7.6 nM
IC50 (Blood [26]): 54 nM
Activity (Cytochrome P450 2C9): > 40 µM
concentration at 18 h [27]: 16 nM
SMILES: CC[C@@H](C)Nc1ncc(C(=O)Nc2cc(C(=O)NC)ccc2C)s1
inhibition in vivo at 5 mg/kg (Mus musculus [7]): 46%
ED50 (Rattus norvegicus [8]): 2 mg/kg
IC50 (PBMC [10]): 99 nM
IC50 (PBMC [1]): 2.9 nM
Activity (Rattus norvegicus [14]): Active
inhibition in vivo at 0.3 mg/kg (Rattus norvegicus [15]): 46%
Activity (Rattus norvegicus [18]): Active
inhibition at 30 µM (hERG (KCNH2)): 7%
